Converted amounts (≈) assume the structure as drawn. The source made the active and inactive calls. The rule behind the calls is not given here.
Key:
A549 = test: Growth inhibition of human A549 cells at 10 uM after 48 hrs by sulforhodamine B assay; assay type: functional, cell-based
HT-29 = test: Growth inhibition of human HT-29 cells at 10 uM after 48 hrs by sulforhodamine B assay; assay type: functional, cell-based
[1] = Antibacterial activity against Bacillus subtilis JH642 containing trpC2 pheA1 assessed as growth inhibition after 16 hrs by broth dilution method; assay type: functional, Bacillus subtilis subsp. subtilis str. JH642
How it was run: (§1)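 Strains grown overnight in LB, diluted 10-fold, shaken at 37 °C for 45 min–1 h (~10⁸ CFU/mL), then diluted ~1000-fold to ~10⁵ CFU/mL. Broth dilution in LB: 20 mM DMSO stocks, 1:2 serial dilutions giving seven concentrations, inoculum added 1:1. OD600 read with shaking.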

Escherichia coli [2] = test: Antibacterial activity against Escherichia coli K-12 MG1655 assessed as growth inhibition after 16 hrs by broth dilution method; assay type: functional; settings: K-12 substr. MG1655, 16 h; how it was run: as §1
SF-539 = test: Growth inhibition of human SF539 cells at 10 uM after 48 hrs by sulforhodamine B assay; assay type: functional, cell-based
NCI/ADR-RES = test: Growth inhibition of human NCI-ADR-RES cells at 10 uM after 48 hrs by sulforhodamine B assay; assay type: functional, cell-based
HCT-15 = test: Growth inhibition of human HCT15 cells at 10 uM after 48 hrs by sulforhodamine B assay; assay type: functional, cell-based
SK-MEL-5 = test: Growth inhibition of human SK-MEL-5 cells at 10 uM after 48 hrs by sulforhodamine B assay; assay type: functional, cell-based
A498 = test: Growth inhibition of human A498 cells at 10 uM after 48 hrs by sulforhodamine B assay; assay type: functional, cell-based
DU-145 = test: Growth inhibition of human DU145 cells at 10 uM after 48 hrs by sulforhodamine B assay; assay type: functional, cell-based
Escherichia coli [3] = test: Antibacterial activity against Escherichia coli K-12 BAS901 harboring genetically modified imp-4213, zab4292::Tn5 assessed as growth inhibition after 16 hrs by broth dilution method; assay type: functional; settings: K-12 BAS901, 16 h
How it was run: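 Kanamycin-resistant strain grown overnight in LB with kanamycin 50 µg/mL, diluted 10-fold, then shaken at 37 °C for 45 min–1 h (~10⁸ CFU/mL). Diluted ~1000-fold to 10⁵ CFU/mL in LB. DMSO stocks (20 mM) prepared as 4X working solutions in LB. Seven 1:2 serial dilutions mixed with equal-volume inoculum. OD600 read with shaking.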

SNB-75 = test: Growth inhibition of human SNB75 cells at 10 uM after 48 hrs by sulforhodamine B assay; assay type: functional, cell-based
BT-549 = test: Growth inhibition of human BT549 cells at 10 uM after 48 hrs by sulforhodamine B assay; assay type: functional, cell-based
NCI-H460 [4] = test: Cytotoxicity against human NCI-H460 cells assessed as inhibition of cell viability by MTT assay; assay type: functional, cell-based
How it was run: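 NCI-H460 cells in RPMI 1640 with 10% FBS and 2 mM glutamine at 37 °C, 5% CO₂. Seeded at 10,000 cells/well for 12 h, then dosed in 1% FBS medium (DMSO below 0.1% final). MTT (10 µL of 5 mg/mL) for 4 h, formazan dissolved in DMSO for 45 min, absorbance at 562 nm. Triplicate wells, at least three runs (N = 9).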

MCF7 = test: Growth inhibition of human MCF7 cells at 10 uM after 48 hrs by sulforhodamine B assay; assay type: functional, cell-based
NCI-H460 [5] = test: Growth inhibition of human NCI-H460 cells at 10 uM after 48 hrs by sulforhodamine B assay; assay type: functional, cell-based
SR = test: Growth inhibition of human SR cells at 10 uM after 48 hrs by sulforhodamine B assay; assay type: functional, cell-based
OVCAR-3 = test: Growth inhibition of human OVCAR3 cells at 10 uM after 48 hrs by sulforhodamine B assay; assay type: functional, cell-based
MDA-MB-435 = test: Growth inhibition of human MDA-MB-435 cells at 10 uM after 48 hrs by sulforhodamine B assay; assay type: functional, cell-based
RPMI-8226 = test: Growth inhibition of human RPMI8226 cells at 10 uM after 48 hrs by sulforhodamine B assay; assay type: functional, cell-based
PC-3 = test: Growth inhibition of human PC3 cells at 10 uM after 48 hrs by sulforhodamine B assay; assay type: functional, cell-based
CAKI-1 = test: Growth inhibition of human CAKI-1 cells at 10 uM after 48 hrs by sulforhodamine B assay; assay type: functional, cell-based

| Structure (SMILES) | growth inhibition (GI) (A549) | growth inhibition (GI) (HT-29) | MIC [1] [µM] | MIC (Escherichia coli [2]) [µM] | growth inhibition (GI) (SF-539) | growth inhibition (GI) (NCI/ADR-RES) | growth inhibition (GI) (HCT-15) | growth inhibition (GI) (SK-MEL-5) | growth inhibition (GI) (A498) | growth inhibition (GI) (DU-145) | MIC (Escherichia coli [3]) [µM] | growth inhibition (GI) (SNB-75) | growth inhibition (GI) (BT-549) | IC50 (NCI-H460 [4]) [µM] | growth inhibition (GI) (MCF7) | growth inhibition (GI) (NCI-H460 [5]) | growth inhibition (GI) (SR) | growth inhibition (GI) (OVCAR-3) | growth inhibition (GI) (MDA-MB-435) | growth inhibition (GI) (RPMI-8226) | also measured |
| --- | --- | --- | --- | --- | --- | --- | --- | --- | --- | --- | --- | --- | --- | --- | --- | --- | --- | --- | --- | --- | --- |
| CCCCCCCCCCCCO[C@@H]1O[C@@H](C)[C@H](O[C@@H]2O[C@@H](C)[C@H](OC(C)=O)[C@@H](O[C@@H]3O[C@@H](C)[C@H](O)[C@@H](O[C@@H]4O[C@@H](C)[C@H](O)[C@@H](O)[C@H]4O)[C@H]3OC(C)=O)[C@H]2O)[C@@H](O)[C@H]1O | inactive | inactive | 8 (≈ 6.84 µg/mL) | > 64 | inactive | inactive | inactive | inactive | inactive | inactive | 16 (≈ 13.7 µg/mL) | inactive | inactive | 15.4 | inactive | inactive | inactive | inactive | inactive | inactive | growth inhibition (GI) (PC-3): inactive; growth inhibition (GI) (CAKI-1): inactive |
| CCCCCCCCCCCCO[C@@H]1O[C@@H](C)[C@H](O[C@@H]2O[C@@H](C)[C@H](OC(C)=O)[C@@H](O[C@@H]3O[C@@H](C)[C@H](O)[C@@H](O[C@@H]4O[C@@H](C)[C@H](OC(C)=O)[C@@H](O)[C@H]4O)[C@H]3OC(C)=O)[C@H]2O)[C@@H](O)[C@H]1O | inactive | inactive | 8 (≈ 7.18 µg/mL) | > 64 | inactive | inactive | inactive | inactive | inactive | inactive | 16 (≈ 14.4 µg/mL) | inactive | inactive | 16.5 | inactive | inactive | inactive | inactive | inactive | inactive | growth inhibition (GI) (PC-3): inactive; growth inhibition (GI) (CAKI-1): inactive |
| CCCCCCCCCCCCO[C@@H]1O[C@@H](C)[C@H](O[C@@H]2O[C@@H](C)[C@H](OC(C)=O)[C@@H](O[C@@H]3O[C@@H](C)[C@H](OC(C)=O)[C@@H](O[C@@H]4O[C@@H](C)[C@H](O)[C@@H](O)[C@H]4O)[C@H]3OC(C)=O)[C@H]2O)[C@@H](O)[C@H]1O | inactive | inactive | 8 (≈ 7.18 µg/mL) | > 64 | inactive | inactive | inactive | inactive | inactive | inactive | > 64 | inactive | inactive | 12.2 | inactive | inactive | inactive | inactive | inactive | inactive | growth inhibition (GI) (PC-3): inactive; growth inhibition (GI) (CAKI-1): inactive |
